Converted amounts (≈) assume the structure as drawn.
Legend:
Assay type in all cases: functional
[1] = Growth inhibition of human Lu-04 cells after 48 hrs by SRB assay; settings: Lu04, 48 h
In short: (§1)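 ATCC cancer lines (Bre-04 = MDA-MB-231, Lu-04 = NCI-H460, N-04 = SF-268), cultured per supplier instructions. Cells seeded in 96-well plates, incubated 16 h at 37 °C, then exposed to a range of compound concentrations for 48 h. Taxol served as positive control. Cytotoxicity read by colorimetric sulforhodamine B (SRB) chemosensitivity assay.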

[2] = Growth inhibition of human N-04 cells after 48 hrs by SRB assay; settings: N04, 48 h; in short: as §1
[3] = Growth inhibition of human Bre-04 cells after 48 hrs by SRB assay; settings: Bre04, 48 h; in short: as §1

| SMILES | GI50 [1] [µg/mL] | GI50 [2] [µg/mL] | GI50 [3] [µg/mL] |
| --- | --- | --- | --- |
| CS[C@@]1(CO)C(=O)N(C)[C@@](Cc2cn([C@]34C[C@]5(SC)C(=O)N(C)[C@@](CO)(SC)C(=O)N5[C@H]3Nc3ccccc34)c3ccccc23)(SC)C(=O)N1C | 0.05 (≈ 0.0648 µM) | 0.2 (≈ 0.259 µM) | 0.06 (≈ 0.0778 µM) |
| CS[C@]12COCN3c4ccccc4[C@]4(C[C@]5(SC)C(=O)N(C)[C@@](CO)(SC)C(=O)N5[C@@H]34)n3cc(c4ccccc43)C[C@](SC)(C(=O)N1C)N(C)C2=O [CHAETOCOCHIN A] | 3.4 (≈ 4.34 µM) | 7 (≈ 8.94 µM) | 4.1 (≈ 5.24 µM) |
| CS[C@@]1(CO)C(=O)N(C)[C@@](Cc2cn([C@]34C[C@@]56SS[C@@](CO)(C(=O)N5[C@H]3Nc3ccccc34)N(C)C6=O)c3ccccc23)(SC)C(=O)N1C [CHAETOCOCHIN C] | 1.9 (≈ 2.56 µM) | 0.4 (≈ 0.54 µM) | 0.4 (≈ 0.54 µM) |
| CC(=O)O[C@H]1C(=O)[C@@]2(C)[C@H]([C@H](OC(=O)c3ccccc3)[C@]3(O)C[C@H](OC(=O)[C@H](O)[C@@H](NC(=O)c4ccccc4)c4ccccc4)C(C)=C1C3(C)C)[C@]1(OC(C)=O)CO[C@@H]1C[C@@H]2O [PACLITAXEL] | 0.03 (≈ 0.0351 µM) | 0.04 (≈ 0.0468 µM) | 0.04 (≈ 0.0468 µM) |

— ChEMBL document CHEMBL1158068, “Chaetocochins A-C, epipolythiodioxopiperazines from Chaetomium cochliodes” (2006)
